MrgX1 antag – antagonists of human MrgX1 receptor, primary screen, HEK293 cells, Fluo-4 calcium flux; Mas-related G-protein coupled receptor member X1 (Homo sapiens), Q96LB2; BAM8-22 antagonism; hits give low values; B-score at 10 µM; 310,000 compounds, 1.3% hits;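 active means calcium-response B-score plate-corrected more than 3 library SD below zero, starting fluorescence within 5 deviations, no agonist response on first addition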;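 further: peak minus trough fluorescence over baseline after final BAM8-22 challenge near maximal dose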
Target sequence (Q96LB2 whole entry, looked up): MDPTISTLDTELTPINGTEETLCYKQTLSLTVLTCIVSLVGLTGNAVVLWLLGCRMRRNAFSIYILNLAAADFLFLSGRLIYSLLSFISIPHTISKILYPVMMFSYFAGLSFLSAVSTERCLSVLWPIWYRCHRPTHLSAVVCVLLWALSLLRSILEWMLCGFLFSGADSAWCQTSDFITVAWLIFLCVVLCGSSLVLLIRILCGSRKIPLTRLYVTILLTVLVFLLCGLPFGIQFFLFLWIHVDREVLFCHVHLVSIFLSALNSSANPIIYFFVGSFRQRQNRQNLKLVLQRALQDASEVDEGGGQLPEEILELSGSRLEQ
RGS4 pot – RGS4 potentiators or activators, primary screen, cell-based, HEK293 M3R inducible RGS4, calcium flux; carbachol calcium flux Fluo4; hits give low values; B-score at 10 µM; 310,000 compounds, 0.92% hits;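 active means B-score of the integrated calcium signal more than 4 SD below the library mean, with starting fluorescence not abnormally high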;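 further: negative B-score means reduced calcium response which marks RGS4 activation or potentiation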
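Also added: carbachol at ECmax as muscarinic agonist stimulus; Assay system: HEK293 cells with stable M3R and inducible RGS4; Timing: overnight RGS4 induction, 30 min dye load 37 °C, 20 min compound RT; Measured by: Fluo4-AM (2 µM) calcium-flux fluorescence, kinetic read.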
RGS4 inh – RGS4 inhibitors, primary screen, cell-based, HEK293 M3R inducible RGS4, calcium flux | Regulator of G-protein signaling 4 (Homo sapiens), P49798 | 310,000 compounds, 0.45% hits | Fluo-4 calcium flux; hits give high values; triggered by carbachol at its EC20 | B-score at 10 µM;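 active means B-score, a plate-corrected calcium signal, over three deviations above library mean, with baseline fluorescence within five deviations of library mean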;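 further: RGS4 expression induced by doxycycline in cells with stable M3 receptor; B-score is computed from the integrated fluorescence ratio over baseline after carbachol; higher B-score means a larger calcium signal and so more RGS4 inhibition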
MrgX1 ag – agonists of human MrgX1 receptor, primary screen, HEK293 cells, Fluo-4 calcium flux. Mas-related G-protein coupled receptor member X1 (Homo sapiens), Q96LB2. Fluo-4 calcium fluorescence, agonist mode; hits give high values. B-score at 10 µM. 310,000 compounds, 0.44% hits. AID 588627, 2011;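 active means calcium response B-score plate-corrected fluorescence ratio at least 3 library SD, with starting fluorescence B-score inside 5 SD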
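Material – MrgX1-expressing HEK293 cells · Input – 15,000 cells seeded per well · Dosing – compound as first of three additions · Times – overnight seeding, then 1 h dark dye loading · Measured by – kinetic Fluo-4 NW fluorescence of intracellular calcium · Read-out – B-scored fluorescence response ratio · Benchmarks – positive and negative control wells on each plate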
MrgX1 allo act – positive allosteric modulators of MrgX1, primary screen, HEK293 cells, Fluo-4 calcium flux. Mas-related G-protein coupled receptor member X1 (Homo sapiens), Q96LB2. FDSS; hits give high values. 310,000 compounds, 0.63% hits. B-score at 10 µM;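 active means plate-corrected calcium response at least 3 library SD above typical, normal starting fluorescence, not activating the receptor alone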;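 further: compound read alongside a low EC10 to EC30 dose of BAM8-22 agonist; peak minus trough fluorescence over baseline measured at the second addition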
RGS4 block valid – enhanced carbachol calcium response, M3R/RGS4 cells, RGS4 inhibitor project, cell-based, validation screen, HEK293 M3R/RGS4, calcium flux; shares compounds with RGS4 inh; carbachol calcium Fluo-4 fluorescence; carbachol added at its EC20; 0 = buffer wells, 100 = carbachol control; calcium response, % at 10 µM; 1,700 compounds, 65% hits; AID 492999, 2010;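 active means duplicate-averaged calcium response above the buffer-only control mean plus 5 SD of those controls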;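 further: integrated fluorescence ratio F max minus min over baseline F0; higher response in RGS4-induced cells means RGS4 inhibition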
M3R Ca ctr – carbachol calcium response in non-induced M3R cells, confirmation, counter-screen for RGS4 inhibitor project, cell-based, HEK293 M3R | shares compounds with RGS4 inh | carbachol calcium Fluo-4; submaximal (EC20) carbachol stimulus; buffer wells 0%, carbachol control wells 100% | activity (percent), % at 10 µM | 1,900 compounds, 20% hits | AID 493000, 2010; call rule not given here;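 further: RGS4 induction absent so cells express M3R without RGS4; higher means more calcium signal and flags a non-specific hit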
M3R basal Ca ctr – signal in non-induced cells without carbachol, RGS4 inhibitor counter-screen | shares compounds with RGS4 inh | HEK293 M3R/RGS4 non-induced, Fluo-4 calcium, no carbachol; normalised: buffer wells 0%, carbachol wells 100% | calcium response (agonist-mode artifact), % at 10 µM | 1,900 compounds, 22% hits;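 active means duplicate-averaged calcium rise in uninduced cells above buffer wells' mean plus 5 SD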
* hit, by the source's call; i = inactive; . = no result shown. The list is not random: actives were taken first. Their share in the collection is about 3.5%.

SMILES	MrgX1 antag	RGS4 pot	RGS4 inh	MrgX1 ag	MrgX1 allo act	RGS4 block valid	M3R Ca ctr	M3R basal Ca ctr
Cc1cc(=O)oc2c3c(cc(OCC(=O)N[C@@H](C)C(=O)O)c12)OC(C)(C)CC3	i	i	i	i	i	.	i	i
O=C(Cn1cnc2ccccc2c1=O)NCCC(=O)Nc1ccccc1C(F)(F)F	i	i	i	i	i	.	.	.
O=C(CCN1CCc2ccccc2C1)c1ccc2c(c1)OCCO2	i	i	6.7*	i	i	20%*	i	14%*
COc1cc(C(=O)Nc2ccc(N3CCN(C(=O)c4ccc(C)cc4)CC3)cc2)cc(OC)c1OC	i	i	i	i	i	.	.	.
Cc1cccc(NC(=O)c2sc3nc(-c4ccccc4)cn3c2C)n1	i	i	i	i	i	.	.	.
CC(C)(C)c1cc(NCCCn2ccnc2)n2ncc(-c3ccccc3)c2n1	i	i	9*	i	i	10%*	i	i
Cc1cccc(C(C)C)c1NC(=O)c1cc2ccccc2o1	i	i	i	i	i	.	.	.
Cc1nn(CC(=O)NCCc2cccs2)c(=O)c2nn(-c3ccccc3)c(C)c12	i	i	i	i	i	.	i	35%*
CC1(C)CC(=O)C2=C(C1)NC(=S)C(C#N)C21CCCCC1 (stereo not drawn)	i	i	i	i	i	.	.	.
CC1=C(CO)C(=O)OC([C@@H](C)C2CC[C@H]3C4C[C@H]5O[C@]56[C@@H](O)C=CC(=O)[C@]6(C)C4CC[C@]23C)C1 (stereo partly drawn)	i	i	13*	i	i	32%*	i	i
COC(=O)c1cc(=O)n(CCc2ccc(OC)cc2)c(=Nc2ccc(F)c(Cl)c2)s1	i	i	i	i	i	i	i	19%*
COC(=O)c1ccc(C(=O)OC)c(NC(=S)N2CCC(C(N)=O)CC2)c1	i	i	i	i	i	.	.	.
COC(=O)Cn1ncc2c3ccccc3n(Cc3ccccc3)c2c1=O	i	i	i	i	i	.	.	.
Cc1c(Cc2ccccc2)c(=O)oc2cc(O)cc(O)c12	i	i	5.5*	i	i	10%*	i	i
Cc1ccc(NS(=O)(=O)c2ccc(NC(=O)CN(c3cc([N+](=O)[O-])ccc3C)S(C)(=O)=O)cc2)c(C)c1	i	i	8.6*	i	i	23%*	i	i
Cn1c(-c2cccc([N+](=O)[O-])c2)cnc1NCc1cccc([N+](=O)[O-])c1	i	i	i	i	i	.	.	.
COc1ccc(CCNC(=O)CCC2COc3ccccc3O2)cc1OC (stereo not drawn)	i	i	i	i	i	i	i	i
CC(=O)c1c(O)c(C)c(-c2ccccc2)n(-c2ccccc2)c1=O	i	i	i	i	i	.	.	.
COc1ccc(C(=O)Nc2nnc(SCC(=O)NCc3ccco3)s2)c(OC)c1	i	i	i	i	i	.	.	.
COc1cccc(C(C[N+](=O)[O-])c2c(C)[nH]n(-c3ccccc3)c2=O)c1 (stereo not drawn)	i	i	15*	50*	i	6.0%*	i	10%*
Cc1cc(Cl)n2c(nc3ccccc32)c1C#N	.	i	11*	.	.	31%*	i	10%*
CCOCc1nnc(NC(=O)CCc2ccccc2)s1	i	i	i	i	i	.	.	.

Screening data deposited in PubChem by Johns Hopkins Ion Channel Center.
